Experimental data reported in ChEMBL document CHEMBL3994666 (ACS Med Chem Lett, 2017).
Values after ≈ are worked out from the molar mass of the structure shown. Active and inactive are the calls of the source. No cut-off for these calls is given here.

Columns and labels:
[1] = biological target: T1, Proteasome subunit beta type-9 (Homo sapiens, UniProt P28065); experiment: Inhibition of LMP2 in human MOLT4 cell lysate after 1 hr by ELISA
T1 sequence (P28065 whole entry): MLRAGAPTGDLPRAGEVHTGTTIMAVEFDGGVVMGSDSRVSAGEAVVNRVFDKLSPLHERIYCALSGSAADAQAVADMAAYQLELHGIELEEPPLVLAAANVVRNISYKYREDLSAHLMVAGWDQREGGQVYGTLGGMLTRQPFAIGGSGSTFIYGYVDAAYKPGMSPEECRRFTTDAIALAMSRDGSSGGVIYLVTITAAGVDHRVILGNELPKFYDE
In short: (§1)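 ProCISE subunit-specific ELISA of proteasome catalytic active sites in cell lysate. Values are mean ± SD, n ≥ 2.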

[2] = Stability in Sprague-Dawley rat liver S9 fraction assessed as compound remaining at 1 uM incubated for 90 mins in absence of NADPH by LC-MS/MS analysis; assay type: ADME, tissue-based; conditions: read-out: Stability
In short: (§2)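 Compound incubated with liver S9 fraction for 90 min without NADPH. Values are mean ± SD, n ≥ 3.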

[3] = Stability in Balb/c mouse liver S9 fraction assessed as compound remaining at 1 uM incubated for 90 mins in absence of NADPH by LC-MS/MS analysis; assay type: ADME, tissue-based; conditions: read-out: Stability; in short: as §2
[4] = Solubility of the compound in phosphate buffer at pH 7.2 at 10 mg/ml after 24 hrs by UV-HPLC method; assay type: physicochemical
In short: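 Solubility measured at pH 7.2. Values are mean ± SD, n = 2.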

[5] = Stability in human liver S9 fraction assessed as compound remaining at 1 uM incubated for 90 mins in absence of NADPH by LC-MS/MS analysis; assay type: ADME, tissue-based; conditions: read-out: Stability; in short: as §2
[6] = biological target: T2, Proteasome Macropain subunit MB1 (Homo sapiens, UniProt P28074); experiment: Inhibition of proteasome beta5 in human MOLT4 cell lysate after 1 hr by ELISA; in short: as §1
T2 sequence (P28074 whole entry): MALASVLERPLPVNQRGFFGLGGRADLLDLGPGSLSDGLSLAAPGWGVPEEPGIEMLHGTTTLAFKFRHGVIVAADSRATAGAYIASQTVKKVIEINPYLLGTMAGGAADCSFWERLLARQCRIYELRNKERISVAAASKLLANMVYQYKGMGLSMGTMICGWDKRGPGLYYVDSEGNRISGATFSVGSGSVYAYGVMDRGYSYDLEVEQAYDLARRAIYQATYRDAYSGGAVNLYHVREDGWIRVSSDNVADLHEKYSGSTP

[7] = biological target: T3, Proteasome subunit beta type-10 (Homo sapiens, UniProt P40306); experiment: Inhibition of MECL1 in human MOLT4 cell lysate after 1 hr by ELISA
T3 sequence (P40306 whole entry): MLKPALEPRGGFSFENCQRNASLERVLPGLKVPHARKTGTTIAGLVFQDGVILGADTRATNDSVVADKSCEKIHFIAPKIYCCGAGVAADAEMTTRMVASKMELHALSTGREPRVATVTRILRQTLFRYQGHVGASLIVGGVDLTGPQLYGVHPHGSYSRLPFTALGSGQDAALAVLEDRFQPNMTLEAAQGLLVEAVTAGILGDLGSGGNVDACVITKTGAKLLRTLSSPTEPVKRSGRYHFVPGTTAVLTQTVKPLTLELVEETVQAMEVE

[8] = biological target: T4, Proteasome subunit beta type-8 (Homo sapiens, UniProt P28062); experiment: Inhibition of LMP7 in human MOLT4 cell lysate after 1 hr by ELISA; in short: as §1
T4 sequence (P28062 whole entry): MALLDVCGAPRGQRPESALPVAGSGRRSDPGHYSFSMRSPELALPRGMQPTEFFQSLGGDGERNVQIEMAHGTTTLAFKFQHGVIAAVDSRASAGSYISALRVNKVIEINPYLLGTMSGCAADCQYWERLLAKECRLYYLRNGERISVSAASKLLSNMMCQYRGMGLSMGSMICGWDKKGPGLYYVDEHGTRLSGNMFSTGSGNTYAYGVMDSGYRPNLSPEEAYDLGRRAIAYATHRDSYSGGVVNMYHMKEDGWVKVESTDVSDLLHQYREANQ

[9] = test system: PBMC; experiment: Cytotoxicity against human PBMC assessed as decrease in cell viability by CellTiter-Glo assay; assay type: cell-based
In short: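 PBMC viability read out with CellTiter-Glo. IC50 derived from the viability signal.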

[10] = test system: Mus musculus; experiment: In vivo inhibition of proteasome beta5 in Balb/c mouse assessed as residual activity in blood at 1 mg/kg, iv administered as single bolus dose using PEG300/WFI formulation after 1 hr by ELISA relative to control; assay type: functional
In short: (§3)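 Mice dosed intravenously at nominal doses. Blood collected 1 h later and proteasome active-site activity (LMP2, LMP7, β5) measured by ProCISE subunit-specific ELISA. Expressed as % activity remaining relative to control.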

[11] = test system: PBMC; experiment: Anti-inflammatory activity in human PBMC assessed as inhibition of LPS-induced TNF-alpha production pretreated for 1 hr followed by LPS stimulation measured after 20 hrs; assay type: functional, cell-based
[12] = test system: PBMC; experiment: Anti-inflammatory activity in human PBMC assessed as inhibition of LPS-induced Il-1b production pretreated for 1 hr followed by LPS stimulation measured after 20 hrs; assay type: functional, cell-based
[13] = test system: PBMC; experiment: Anti-inflammatory activity in human PBMC assessed as inhibition of LPS-induced IL-8 production pretreated for 1 hr followed by LPS stimulation measured after 20 hrs; assay type: functional, cell-based
[14] = test system: PBMC; experiment: Anti-inflammatory activity in human PBMC assessed as inhibition of LPS-induced GMCSF production pretreated for 1 hr followed by LPS stimulation measured after 20 hrs; assay type: functional, cell-based
[15] = test system: Mus musculus; experiment: In vivo inhibition of LMP7 in Balb/c mouse assessed as residual activity in blood at 1 mg/kg, iv administered as single bolus dose using PEG300/WFI formulation after 1 hr by ELISA relative to control; assay type: functional; in short: as §3
[16] = test system: PBMC; experiment: Anti-inflammatory activity in human PBMC assessed as inhibition of LPS-induced IL-12/23 p40 production pretreated for 1 hr followed by LPS stimulation measured after 20 hrs; assay type: functional, cell-based
[17] = test system: Mus musculus; experiment: In vivo inhibition of LMP2 in Balb/c mouse assessed as residual activity in blood at 1 mg/kg, iv administered as single bolus dose using PEG300/WFI formulation after 1 hr by ELISA relative to control; assay type: functional; in short: as §3
[18] = test system: PBMC; experiment: Anti-inflammatory activity in human PBMC assessed as inhibition of LPS-induced IL-6 production pretreated for 1 hr followed by LPS stimulation measured after 20 hrs; assay type: functional, cell-based
[19] = test system: Mus musculus; experiment: In vivo inhibition of LMP7 in Balb/c mouse assessed as residual activity in blood at 1 mg/kg, iv administered as single bolus dose using 10% EtOH/25% PEG300 formulation after 1 hr by ELISA relative to control; assay type: functional; in short: as §3
[20] = test system: Mus musculus; experiment: In vivo inhibition of LMP2 in Balb/c mouse kidney at >1 mg/kg, iv administered as single bolus dose using 10% EtOH/25% PEG300 formulation after 1 hr by ELISA relative to control; assay type: functional
[21] = test system: Mus musculus; experiment: In vivo inhibition of LMP2 in Balb/c mouse liver at >1 mg/kg, iv administered as single bolus dose using 10% EtOH/25% PEG300 formulation after 1 hr by ELISA relative to control; assay type: functional
[22] = test system: Mus musculus; experiment: In vivo inhibition of LMP2 in Balb/c mouse brain at >1 mg/kg, iv administered as single bolus dose using 10% EtOH/25% PEG300 formulation after 1 hr by ELISA; assay type: functional, organism-based
[23] = test system: Mus musculus; experiment: In vivo inhibition of LMP2 in Balb/c mouse heart at >1 mg/kg, iv administered as single bolus dose using 10% EtOH/25% PEG300 formulation after 1 hr by ELISA relative to control; assay type: functional
[24] = test system: Mus musculus; experiment: In vivo inhibition of LMP2 in Balb/c mouse assessed as residual activity in blood at 1 mg/kg, iv administered as single bolus dose using 10% EtOH/25% PEG300 formulation after 1 hr by ELISA relative to control; assay type: functional; in short: as §3
[25] = test system: Mus musculus; experiment: In vivo inhibition of proteasome beta5 in Balb/c mouse assessed as residual activity in blood at 1 mg/kg, iv administered as single bolus dose using 10% EtOH/25% PEG300 formulation after 1 hr by ELISA relative to control; assay type: functional; in short: as §3
[26] = test system: Mus musculus; experiment: In vivo inhibition of LMP2 in Balb/c mouse assessed as residual activity in blood at 2 mg/kg, iv administered as single bolus dose using 10% EtOH/25% PEG300 formulation after 1 hr by ELISA relative to control; assay type: functional; in short: as §3
[27] = test system: Mus musculus; experiment: In vivo inhibition of LMP7 in Balb/c mouse assessed as residual activity in blood at 2 mg/kg, iv administered as single bolus dose using 10% EtOH/25% PEG300 formulation after 1 hr by ELISA relative to control; assay type: functional; in short: as §3
[28] = test system: Mus musculus; experiment: In vivo inhibition of proteasome beta5 in Balb/c mouse assessed as residual activity in blood at 2 mg/kg, iv administered as single bolus dose using 10% EtOH/25% PEG300 formulation after 1 hr by ELISA relative to control; assay type: functional; in short: as §3

SMILES | IC50 [1] | remaining at 1.5 h, 1 µM [2] | remaining at 1.5 h, 1 µM [3] | solubility at 24 h [4] | remaining at 1.5 h, 1 µM [5] | IC50 [6] | IC50 [7] | IC50 [8] | IC50 [9] | IC50 [11] | IC50 [12] | IC50 [13] | IC50 [14] | IC50 [16] | IC50 [18] | further results
C[C@H](NC(=O)c1cccc(=O)[nH]1)C(=O)N[C@@H](Cc1ccccc1)C(=O)[C@@]1(C)CO1 | 0.112 µM | 58.8% | 85.1% | 7520 µg/mL (≈ 18.9 mM) | 25.3% | 42.5 µM | > 250 µM | 44.6 µM |  |  |  |  |  |  |  | 
COc1ccc(C[C@H](NC(=O)[C@H](C)NC(=O)CN2CCOCC2)C(=O)N[C@@H](Cc2ccccc2)C(=O)[C@@]2(C)CO2)cc1 |  | 23.3% | 106% | 461 µg/mL (≈ 0.794 mM) | 8.6% |  |  |  | 3.4 µM | 0.56 µM | 1.47 µM | 1.11 µM | 0.22 µM | 0.12 µM | 0.24 µM | Activity [10]: 99.8%; Activity [15]: 65.3%; Activity [17]: 95%
C[C@]1(C(=O)[C@H](Cc2ccccc2)NC(=O)[C@H](CO)NC(=O)c2cccc(=O)[nH]2)CO1 | 0.051 µM | 92.3% | 90.9% | 6640 µg/mL (≈ 16.1 mM) | 81.5% | 6.89 µM | > 250 µM | 4.27 µM | > 25 µM | > 25 µM | > 25 µM | > 25 µM | > 25 µM | > 9.7 µM | > 19.2 µM | Activity [19]: 102.5%; inhibition (INH) [20]: >50%; inhibition (INH) [21]: >50%; inhibition [22]: inactive; inhibition (INH) [23]: >50%; Activity [24]: 31.1%; Activity [25]: 101.7%
COc1ccc(C[C@H](NC(=O)c2cccc(=O)[nH]2)C(=O)N[C@@H](Cc2ccccc2)C(=O)[C@@]2(C)CO2)cc1 | 0.14 µM | 8% | 0.4% | 166 µg/mL (≈ 0.33 mM) | 1.1% | 18.2 µM | > 250 µM | 4.81 µM | > 25 µM | > 25 µM | > 25 µM | > 25 µM | > 25 µM | > 5.6 µM | > 15.8 µM | Activity [26]: 83%; Activity [27]: 98.3%; Activity [28]: 90.7%
